Source: ChEMBL document CHEMBL2016465, “Host-directed Inhibitors of Myxoviruses: Synthesis and in vitro Biochemical Evaluation” (ACS Med Chem Lett, 2011)

Assays:
Measles morbillivirus [1] = test: Antiviral activity against Measles virus MVi/Alaska USA/16.00 genotype H2 infected in african green monkey Vero cells assessed as reduction in viral-induced cytopathogenicity; type: functional, organism-based; details: MVi/Alaska USA/16.00 genotype H2, Vero
Outline: (§1)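 Run on actively dividing cells. EC50 from four-parameter variable-slope nonlinear regression, reported as the average of four experiments ± SEM. Highest concentration tested was 75 μM.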

Measles morbillivirus [2] = test: Antiviral activity against Measles virus; type: functional, organism-based; outline: as §1
[3] = (§2) Cytotoxicity against african green monkey Vero cells after 24 hrs by MTT assay; type: cell-based; details: chlorocebus sabaeus, Vero cells
Outline: (§3)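 Run on confluent cell monolayers to reflect acute toxicity. CC50 is given as the range of two experiments. Highest concentration tested was 75 μM.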

Vero = test: as §2; type: cell-based; details: chlorocebus sabaeus, vero, 24 h; outline: as §3
Measles morbillivirus [4] = test: Antiviral activity against Measles virus MVi/Alaska USA/16.00 genotype H2 infected in african green monkey Vero cells measured 28 to 36 hrs post infection by cell based virus yield reduction assay; type: functional, organism-based; details: MVi/Alaska USA/16.00 genotype H2, Vero; outline: as §1
[5] = test system: Respiratory syncytial virus; test: Antiviral activity against Respiratory syncytial virus; type: functional, organism-based; details: human respiratory syncytial virus
Human respirovirus 3 = test: Antiviral activity against Human parainfluenza virus 3; type: functional, organism-based
[6] = test system: unidentified influenza virus; test: Antiviral activity against Influenza virus; type: functional, organism-based
Mumps virus = test: Antiviral activity against Mumps virus; type: functional, organism-based; details: Mumps orthorubulavirus
Paramyxoviridae = test: Antiviral activity against Paramyxovirus measured 28 to 36 hrs post infection by cell based virus yield reduction assay; type: functional

Row | Structure (SMILES) | EC50 (Measles morbillivirus [1]) [nM] | other results
1 | COc1ccc(-n2c(SC(C)C(=O)Nc3nc(C)cs3)nc3ccccc32)cc1 (racemic) | 2800 | 
2 | Cc1cccc(-n2c(SCC(=O)Nc3ncc(Cl)cc3Cl)nc3ccccc32)c1 |  | EC50 (Measles morbillivirus [2]): 2100 nM
3 | CCOc1ccc(-n2c(SC(C)C(=O)Nc3ncc(Cl)cc3Cl)nc3ccccc32)cc1 (racemic) | 100 | CC50 at 24 h [3]: 18.5 µM
4 | COc1ccc(-n2c([S+]([O-])C(C)C(=O)Nc3ccc(C)cc3Cl)nc3ccccc32)cc1 (stereo not drawn) | 1300 | CC50 (Vero): > 75 µM
5 | COc1ccc(-n2c(S[C@@H](C)C(=O)Nc3ccc(C)cc3Cl)nc3ccccc32)cc1 | 300 | 
6 | COc1ccc(-n2c(S[C@H](C)C(=O)Nc3ccc(C)cc3Cl)nc3ccccc32)cc1 | 200 | 
7 | Cc1ccc(NC(=O)C(C)Sc2nc3ccccc3n2Cc2ccccc2)c(Cl)c1 (stereo not drawn) | 400 | CC50 (Vero): > 75 µM
8 | COc1ccc(-n2c(CCC(=O)Nc3ccc(C)cc3Cl)nc3ccccc32)cc1 | > 150000 | 
9 | O=C(CSc1nc2ccccc2n1-c1ccccc1)Nc1ncc(Cl)cc1Cl |  | EC50 (Measles morbillivirus [2]): 700 nM
10 | COc1ccc(-n2c(SC(C)C(=O)Nc3ncc(C)cc3Cl)nc3ccccc32)cc1 (racemic) | 50 | CC50 at 24 h [3]: 0.88 µM
11 | COc1ccc(-n2c(SC(C)C(=O)Nc3ccc(Cl)cn3)nc3ccccc32)cc1 (racemic) | > 75000 | 
12 | COc1ccc(-n2c(SC(C)C(=O)Nc3ncc(C(F)(F)F)cc3Cl)nc3ccccc32)cc1 (racemic) | 400 | CC50 at 24 h [3]: 9.2 µM
13 | COc1ccc(-n2c(SC(C)C(=O)Nc3cc(Br)ccc3Br)nc3ccccc32)cc1 (racemic) | 1400 | 
14 | Cc1nnc(NC(=O)C(C)Sc2nc3ccccc3n2-c2ccc(F)cc2)nc1C (racemic) | 17400 | 
15 | COc1ccc(-n2c(SC(C)C(=O)Nc3cc(C)no3)nc3ccccc32)cc1 (racemic) | 400 | CC50 (Vero): > 75 µM
16 | COc1ccc(Cn2c(SC(C)C(=O)Nc3ccc(C)cc3Cl)nc3ccccc32)cc1 (stereo not drawn) | 700 | CC50 (Vero): > 75 µM
17 | Cc1ccc(NC(=O)[C@H](C)Oc2nc3ccccc3n2Cc2ccccc2)c(Cl)c1 | > 150000 | 
18 | COc1ccc(-n2c(SC(C)C(=O)Nc3nc(C)cc(Cl)n3)nc3ccccc32)cc1 (racemic) | > 75000 | 
19 | COc1ccc(-n2c(SC(C)C(=O)Nc3nc(C)c(Cl)cc3Cl)nc3ccccc32)cc1 (racemic) | 200 | CC50 at 24 h [3]: 7.25 µM
20 | COc1ccc(-n2c(SC(C)C(=O)Nc3ccc(C)cc3Cl)nc3ccccc32)cc1 (racemic) | 200 | EC50 (Measles morbillivirus [4]): 30 nM; EC50 [5]: 10 nM; EC50 (Human respirovirus 3): 10 nM; EC50 [6]: 10 nM; EC50 (Mumps virus): 10 nM; CC50 (Vero): > 75 µM; EC50 (Paramyxoviridae): 10 nM
21 | COc1ccc(-n2c(SC(C)C(=O)Nc3ncc(Cl)cc3Cl)nc3ccccc32)cc1 (stereo not drawn) | 350 | EC50 (Measles morbillivirus [2]): 200 nM; CC50 (Vero): > 75 µM
22 | COc1ccc(Cn2c(NC(C)C(=O)Nc3ccc(C)cc3Cl)nc3ccccc32)cc1 (stereo not drawn) | > 150000 | 
23 | COc1ccc(-n2c(SC(C)C(=O)Nc3nnc(C)c(C)n3)nc3ccccc32)cc1 (racemic) | 9300 | 
24 | COc1ccc(-n2c(SC(C)C(=O)Nc3cc(C)nn3C)nc3ccccc32)cc1 (racemic) | 500 | CC50 (Vero): 75 µM
25 | COc1ccc(-n2c(SC(C)C(=O)Nc3nc(C)c(Br)cc3Br)nc3ccccc32)cc1 (racemic) | 500 | CC50 at 24 h [3]: 9.7 µM
26 | CC(Sc1nc2ccccc2n1-c1ccc(F)cc1)C(=O)Nc1ncc(Cl)cc1Cl (racemic) | 100 | CC50 at 24 h [3]: 5.9 µM
27 | CCOc1ccc(-n2c(SC(C)C(=O)Nc3cc(C)cc(C)n3)nc3ccccc32)cc1 (racemic) | 1200 | 
28 | COc1ccc(-n2c(S(=O)(=O)C(C)C(=O)Nc3ccc(C)cc3Cl)nc3ccccc32)cc1 (stereo not drawn) | > 150000 | 
